Experimental data taken from PubChem BioAssay.
Results filed as inconclusive are left out.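 How the source made its calls, unless noted: active means viability increase at or above a cutoff of the median across tested compounds plus 3 SD (cut at about 8.5% in these data, passing the limit was not always enough); inconclusive means some gains above the cutoff, reason not given; inactive means the rest.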

Columns and labels:
[1] = OD615 S. cerevisiae growth inhibition, permissive medium, pilot counter-assay, permissive growth control for S. cerevisiae lifespan shortening project (AID 705;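 active means growth inhibition above 25% in both replicates, a cutoff set 3 SD above the mean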); conditions: OD615, 24 h, at 10 µM, stronger effect = higher value
Outline: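 Material: engineered DeaD yeast; compound dosing: one dose 10 µM, DMSO 0.25% final; measure: yeast growth inhibition indicated by reduced 24 h OD615; detection: OD615 turbidity read; incubation: cells pre-grown 4 h, then 24 h compound exposure, 30 °C humidified; medium: permissive synthetic complete medium with raffinose and galactose carbon sources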

[2] = Restrictive medium S. cerevisiae growth inhibition, OD615, pilot screen of yeast lifespan reduction project, restrictive growth control (AID 706;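 active means growth inhibition above a set limit, 3 SD over mean compound inhibition, in both replicates, cut at about 43% in these data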;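 further: modified DeaD lifespan yeast strain shifted to restrictive glucose medium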); conditions: OD615, 48 h, at 10 µM, stronger effect = higher value
Outline: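 material = engineered S. cerevisiae DeaD strain | medium = glucose-based CSMM-D restrictive medium | times = 4 h pre-incubation, 48 h exposure at 30 °C | technique = OD615 absorbance reading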

[3] = viability gain of MRP-1-high H69AR cells under doxorubicin, pilot screen, MRP-1 activator project, CellTiter-Glo, duplicate (AID 807); conditions: H69AR viability with doxorubicin, CellTiter-Glo luminescence; at 10 µM; stronger effect = higher value;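 further: compound pretreatment 18-22 h then 72 h combined with doxorubicin; 0% = doxorubicin alone and 100% = vehicle without doxorubicin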
[4] = growth suppression of beta-catenin knockout HCT116, pilot screen, human colon tumor cells (AID 823;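 active means cell viability at or below a set limit in both duplicate runs, the limit being the all-compound median minus 4 SD, cut at about 23% in these data, passing the limit was not always enough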;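 further: 0% = wells killed by 20 µM Hyamine and 100% = untreated DMSO cell wells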); conditions: CellTiter-Glo, 60 h, at 10 µM, stronger effect = lower value
[5] = growth suppression of PTEN-deleted HCT116, pilot screen, cell-based, HCT116 clonal line, CellTiter-Glo (AID 824;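 active means viability at or below 27.92% in each of two runs, the all-compound median minus 4 SD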;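 further: 0% = 20 µM Hyamine control and 100% = vehicle cell control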); conditions: 60 h, at 10 µM, stronger effect = lower value
[6] = inhibitors of the yeast RAM network, pilot screen, dse1pr::URA3 reporter, 5-FOA selection (AID 869;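 active means inhibition over a set limit, the all-compound mean plus 3 SD, in both replicate runs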;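 further: 0% = DMSO wells with no growth and 100% = 10 µM 1-NA-PP1 with full growth; RAM network block rescues cells from 5-FOA so hits raise OD615 growth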); conditions: S. cerevisiae dse1pr::URA3 5-FOA growth, OD615, 2 d; at 10 µM; stronger effect = higher value; strain carries analog-sensitive mutant Cbk1 kinase
[7] = RAM signaling pathway blockade in yeast – S. cerevisiae, Pdr1DBD-CYC8 efflux-inhibited sensitized strain, primary screen (AID 1298;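 active means RAM network inhibition above 8.4% in each of two replicates, 3 SD over the compound average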;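 further: 0% = DMSO untreated cells without growth and 100% = 10 µM 1-NA-PP1 full growth; higher means more yeast growth rescued from 5-FOA killing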); conditions: S. cerevisiae cbk1-as DSE1-URA3 strain, 5-FOA growth OD615, 2 d; at 50 µM; stronger effect = higher value

COc1ccc(CCNC(=O)COC(=O)c2cnc(C)cn2)cc1OC
inactive: growth inhibition [1] -8.52% | growth inhibition [2] -14.6% | viability increase [3] 1.73% | viability [4] 106% | viability [5] 100% | inhibition [6] 0.395% | RAM network inhibition [7] 2.42%

COc1ccc(Br)cc1/C=N/n1c(C)nnc1C
inactive: growth inhibition [1] -14% | growth inhibition [2] -21% | viability increase [3] -5.21% | viability [4] 66% | viability [5] 67.5% | inhibition [6] 1.7% | RAM network inhibition [7] -0.74%

O=C(O)CC1SC(=Nc2ccccc2)N(c2ccccc2)C1=O (stereo unspecified)
inactive: growth inhibition [1] -21.4% | growth inhibition [2] -13.2% | viability increase [3] -1.21% | viability [4] 98.1% | viability [5] 99.4% | inhibition [6] 1.24% | RAM network inhibition [7] 2.93%

CCOC(=O)C1=C(C)NC(=O)NC1c1ccc(C)o1 (stereo unspecified)
inactive: growth inhibition [1] 8.61% | growth inhibition [2] 7.96% | viability increase [3] -1.92% | viability [4] 105% | viability [5] 100% | inhibition [6] 0.345% | RAM network inhibition [7] 2.74%

O=C(C1CCN(S(=O)(=O)c2cccc3cccnc23)CC1)N1CCN(C2CCCC2)CC1
inactive: growth inhibition [1] -9.46% | growth inhibition [2] 7.92% | viability increase [3] -1.82% | viability [4] 94.3% | viability [5] 99.2% | inhibition [6] 0.96% | RAM network inhibition [7] 0.11%

Cc1c(C(=O)NCc2cccnc2)oc2ccc(S(=O)(=O)N3CC(C)CC(C)C3)cc12 (stereo unspecified)
inactive: growth inhibition [1] -3.33% | growth inhibition [2] 16.4% | viability increase [3] -4.52% | viability [4] 93% | viability [5] 87.1% | inhibition [6] 1.87% | RAM network inhibition [7] 2.77%

CCN1C(=O)CC(N2CCN(c3ccc(Cl)cc3)CC2)C1=O (stereo unspecified)
inactive: growth inhibition [1] -18.6% | growth inhibition [2] -7.02% | viability increase [3] 1.46% | viability [4] 98% | viability [5] 94.6% | inhibition [6] 1.04% | RAM network inhibition [7] 4.19%

CCOC(=O)CNc1c(N2CCN(c3ccccn3)CC2)c(=O)c1=O
inactive: growth inhibition [1] 2.94% | growth inhibition [2] 13.8% | viability increase [3] -1.12% | viability [4] 110% | viability [5] 102% | inhibition [6] 1.91% | RAM network inhibition [7] -0.36%

COc1ccccc1C(=O)Nc1ccc2oc(-c3ccc(F)cc3)nc2c1
inactive: growth inhibition [1] -2.88% | growth inhibition [2] 0.83% | viability increase [3] -2.78% | viability [4] 96% | viability [5] 96.5% | inhibition [6] 2.88% | RAM network inhibition [7] 1.85%

CCC(C)OC(=O)C1=C(C)NC(=O)NC1c1ccc(F)cc1 (stereo unspecified)
inactive: growth inhibition [1] -8.18% | growth inhibition [2] -18.7% | viability increase [3] -2.13% | viability [4] 97% | viability [5] 92.7% | inhibition [6] 1.36% | RAM network inhibition [7] 2.77%

CCOC(=O)c1c(C)n(C)c2ccc(OCC(O)CN3CCC(C)CC3)cc12 (stereo unspecified)
inactive: growth inhibition [1] -1.52% | growth inhibition [2] 4.4% | viability increase [3] -5.47% | viability [4] 70.2% | viability [5] 75.8% | inhibition [6] 0.415% | RAM network inhibition [7] -0.57%

COCC(=O)NCCc1nc2ccccc2[nH]1
inactive: growth inhibition [1] -0.385% | growth inhibition [2] 1.45% | viability increase [3] -2.27% | viability [4] 98.7% | viability [5] 99.1% | inhibition [6] -0.325% | RAM network inhibition [7] 0.89%

O=C(CN1C(=O)c2ccccc2S1(=O)=O)NC1CC2CCC1C2 (stereo unspecified)
inactive: growth inhibition [1] 0.325% | growth inhibition [2] -9.88% | viability increase [3] -1.68% | viability [4] 98.6% | viability [5] 89.9% | inhibition [6] 1.11% | RAM network inhibition [7] -0.63%

CCCCN(C(=O)NC(=O)C1=C(N2CCOCC2)/C(=C/c2ccccc2)CC1)S(C)(=O)=O
inactive: growth inhibition [1] -2.54% | growth inhibition [2] -6.07% | viability increase [3] -2.95% | viability [4] 86.1% | viability [5] 89.8% | inhibition [6] 0.17% | RAM network inhibition [7] -0.73%

Cc1cc(=O)[nH]c(SCc2cc(=O)n3nc(C)sc3n2)n1
inactive: growth inhibition [1] 4.53% | growth inhibition [2] -7.55% | viability increase [3] -1% | viability [4] 104% | viability [5] 96.5% | inhibition [6] 1.32% | RAM network inhibition [7] 5.96%

Cc1nnc(Sc2nc3c(c(=O)[nH]c(=O)n3C)n2Cc2ccccc2)s1
inactive: growth inhibition [1] -11.6% | growth inhibition [2] -12.4% | viability increase [3] -0.33% | viability [4] 101% | viability [5] 103% | inhibition [6] 1.61% | RAM network inhibition [7] 0.73%

C=CCSC1=NC(N)=C(C#N)C2(CCCCC2)C1C(N)=O (stereo unspecified)
inactive: growth inhibition [1] -4.98% | growth inhibition [2] 2.22% | viability increase [3] -1.39% | viability [4] 92.5% | viability [5] 96.6% | inhibition [6] 0.77% | RAM network inhibition [7] 2.04%

O=C1Nc2ccccc2C(O)(C(=O)NCc2ccco2)N1c1ccccc1 (stereo unspecified)
inactive: growth inhibition [1] -5.44% | growth inhibition [2] 1.25% | viability increase [3] -1.5% | viability [4] 108% | viability [5] 98.7% | inhibition [6] 0.96% | RAM network inhibition [7] 1.15%
